Most compounds without a hit are left out; they make up all but 8.9% or so of the library.
MT stabilizer = microtubule stabilization, imaging screen | 200,000 tested, 0.83% active | % tubulin-high responders, % at 10 µM | AID 2205 | HeLa tubulin immunostaining HCS, 24 h; share of cells brighter than vehicle mean+2SD;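 active means plate Z-score above 3 for both tubulin-high and condensed-nucleus cell shares, with cell loss under 80%, at 10 µM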;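 further: anti alpha tubulin signal scored within the nucleus-defined area of each cell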
HSV augment = HSV replication enhancement; 220,000 tested, 0.005% active; maximum fold increase; AID 1956; HSV replication augmentation in cells, fold increase; in the data active means maximum fold increase above about 1.5; tested in PC3 cells
bCat nuc transl = alters nuclear translocation of beta-catenin in HeLa cells. nuclear translocation activity, % at 5 µM. AID 1665. 190,000 tested, 0.3% active. immunofluorescence imaging;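 active means nuclear translocation activity above 50% at 5 µM, with a well cell count of 50 or more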;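 further: per-cell ratio of nuclear to cytoplasmic median beta-catenin stain intensity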
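System: HeLa cells, endogenous beta-catenin; compound dosing: 5 µM primary single dose, 0.1% DMSO, 0.02–20 µM confirmation series; incubation: 24 h compound exposure at 37°C, 5% CO2; signal: beta-catenin immunofluorescence imaging with DAPI; evaluation: % activation, nuclear-to-cytoplasmic median beta-catenin signal ratio per cell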
Dynein transport = dynein cargo transport inhibition; 220,000 tested, 0.47% active; z-score, hits read low; 3617.4 mouse cells, GR-EGFP nuclear translocation imaging; test concentration mostly 20 µM; stimulated with dexamethasone, 1 µM; stronger effect = lower value;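 active means plate z-score of nuclear minus cytoplasmic receptor signal below a set negative limit, without overly bright fluorescence or cell loss, cut at about -3.5 in these data, passing the limit was not always enough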;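 further: z-score of nuclear minus cytoplasmic ring GR-EGFP intensity difference per well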
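Schedule: 48 h induction, then 1 h compound, then 30 min agonist, 37 °C. Buffer or medium: tetracycline-free induction medium containing charcoal-stripped FBS. Reagent: 1.0 µM final dexamethasone stimulus. Evaluation: nuclear versus cytoplasmic GR-EGFP signal, averaged per well. Signal: high-content fluorescence imaging after fixation.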
Lmaj promast = Leishmania major promastigote growth inhibition | Leishmania major promastigotes, resazurin fluorescence viability | inhibition, % at 10 µM | 200,000 tested, 9% active | AID 1063; in the data active means inhibition above about 50%;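 further: promastigotes grown with compound for 44 hours at 28 °C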
A number is an active result; – = inactive; · = no result shown.

SMILES	MT stabilizer	HSV augment	bCat nuc transl	Dynein transport	Lmaj promast
COc1ccc(-n2c(-c3ccc(Br)cc3)c[n+]3c2CCc2ccccc2-3)cc1	–	–	–	–	100.0
CC1CCN(Cc2ccc(NC(=O)C3CCN(c4nnc(-n5cccc5)s4)CC3)cc2)CC1	–	–	–	–	92
Cc1ccc(C)n1N1C(=O)/C(=C\c2ccc(Cl)cc2)SC1=S	–	–	–	–	–
COc1ccc2c(=O)c3c(=O)n(Cc4ccco4)c(C(C)C)nc3oc2c1	–	–	–	–	–
CC1CCN(c2nc(NCc3ccco3)nc(N)c2[N+](=O)[O-])CC1	–	–	–	–	–
CCOC(=O)N1CCC(N2CCN(CCC(C)C)C(CCO)C2)CC1 (centres undefined)	–	–	–	–	–
CCCCS(=O)(=O)Nc1ccc(C(=O)NCC2CCCO2)cc1 (centres undefined)	–	–	·	–	–
COc1ccc(N(C(=O)c2cnsn2)C(C(=O)NC2CCCCC2)c2ccncc2)cc1 (centres undefined)	–	–	–	–	57.8
CC1CCC(C(C)C)C(OCC(O)CN2CCCC(C)C2)C1 (centres undefined)	–	–	–	–	92.1
CCOC(=O)C1=C(c2ccccc2)Nc2ncnn2C1c1cccc(OC)c1OC (centres undefined)	–	–	–	–	100
CCCCN(Cc1ccco1)C(=O)c1cc2c(=O)[nH]c3ccc(C)cc3c2s1	–	–	·	–	–
O=C1Nc2ccccc2C1=O	·	–	·	·	·
CN(CC(O)CON=C1c2ccccc2-c2ccccc21)S(=O)(=O)c1ccc(Br)cc1 (centres undefined)	–	–	–	–	100.2
CCOc1ccc(S(=O)(=O)Nc2cccc(OC)c2)cc1	16	–	·	–	–
C(=C\c1ccccc1)/CSc1nnc(-c2ccccc2)n1Cc1ccco1	23	–	141	–	85
O=C(/C=C/c1cccs1)N1CCC2(CC1)Oc1ccc(Cl)cc1C(=O)C21CC(c2cccnc2)=NO1 (centres undefined)	·	–	52	–	·
O=C(NC1CC1)c1ccc(CN(c2ccccc2)S(=O)(=O)c2ccccc2)cc1	–	–	–	–	58
CCCn1c(=N)n(CCOc2ccc(OC)cc2)c2ccccc21	–	·	–	–	94.0
O=C1NC(=O)/C(=C\c2ccccc2OCc2cccc([N+](=O)[O-])c2)N1	–	–	–	–	57
CC(C)C(c1nnnn1Cc1ccccc1)N1CCN(Cc2ccc3c(c2)OCO3)CC1 (centres undefined)	–	–	–	–	88.7
Cc1ncc([N+](=O)[O-])n1CC(O)CCl (centres undefined)	–	–	·	–	–
COc1cccc(CNC(=O)c2ccccc2N)c1	–	–	–	–	–
COc1ccc(OC)c(S(=O)(=O)Nc2cccc(F)c2)c1	–	–	–	–	96.8
CC1CN(c2nc(-c3ccc(Br)cc3)nnc2-c2ccccc2)CC(C)N1 (centres undefined)	–	·	·	–	90
Cc1ccc(S(=O)(=O)CCc2nnc(NC(=O)c3ccccn3)s2)cc1	–	–	–	–	82.0
SMILES	MT stabilizer	HSV augment	bCat nuc transl	Dynein transport	Lmaj promast
COc1cc(OC)cc(C(=O)N[C@H](C(=O)Nc2nc3c(s2)CCCC3)C(C)C)c1	–	–	·	–	89.7
CCCCOc1ncnc2c1[nH]c1ccccc12	–	–	–	–	57.2
COc1cc(NC(=O)c2ccco2)c(OC)cc1NC(=O)Nc1ccccc1Cl	–	–	–	–	72
O=C(O)CC(=O)NC12CC3CC(CC(C3)C1)C2	–	–	–	–	–
COc1ccc(CNC(=O)/C=C/c2ccccc2[N+](=O)[O-])cc1	–	–	–	–	–
Cc1ccc(O)c(-c2cc(C(=O)Nc3ccc(S(=O)(=O)N4CC(C)OC(C)C4)cc3)[nH]n2)c1 (centres undefined)	–	–	–	–	–
OCCC1CN(CC(c2ccccc2)c2ccccc2)CCN1C1CCCC1 (centres undefined)	–	–	–	–	86.9
COc1ccccc1C(=O)NCC(=O)N/N=C/c1cc(Br)ccc1OCc1ccccc1	–	–	–	–	–
COc1cccc(-c2cc(C(=O)Nc3cc(C)on3)no2)c1	–	–	–	–	–
O=C(N/N=C\c1ccc([N+](=O)[O-])o1)C1COc2ccccc2O1 (centres undefined)	–	–	–	–	100.0
O=C(Nc1ncccn1)C12CC3CC(CC(C3)C1)C2	·	–	–	–	·
CCCCOP(=O)(OCCCC)C(O)c1ccc(F)cc1 (centres undefined)	·	–	–	–	·
Cc1ccc(-n2cccn2)c(CN2CCCC(C(=O)c3sccc3C)C2)c1 (centres undefined)	–	–	–	–	86.6
N#CC1=C(N)NC(SCC(=O)c2ccc(Cl)cc2)=C(C#N)C12CCCC2	–	–	–	–	–
CC(C)CC(=O)NC(=S)NNC(=O)c1ccc([N+](=O)[O-])cc1	–	–	–	–	–
CCN(CC)CCNc1cc(C)nc2c1C(=O)C(=O)C=C2N1CCCCC1	–	–	–	–	101
O=C(Nc1nccs1)C12CC3CC(C1)CC(C(=O)Nc1nccs1)(C3)C2	–	–	–	–	–
CN1CCN(/N=C/c2c3ccccc3c(Cl)c3ccccc23)CC1	–	–	–	–	65.8
Cc1cccc(OCc2nc(C#N)c(NCc3ccc4c(c3)OCO4)o2)c1	–	–	·	–	–
CCCCOc1ncnc2c1[nH]c1ccc(OCC)cc12	–	–	–	–	–
C/C(NC1CCCCC1)=C(/C#N)C(=O)NCCN1CCOCC1	–	–	–	–	50.0
Cc1cc(C)n(Cc2ccc(C(=O)Nc3cccc(Br)c3)o2)n1	–	–	·	–	–
COCCn1c(=O)[nH]c(=O)c2c1nc(-c1ccc(-c3ccc(Cl)cc3[N+](=O)[O-])o1)n2Cc1ccccc1	–	–	–	–	–
CC12CCC(C(=O)NCc3ccc(Cl)cc3)(OC1=O)C2(C)C (centres undefined)	–	–	–	–	–
COC(=O)c1ccc(CN2CCN(C3CCCC3)C(CCO)C2)cc1 (centres undefined)	–	–	–	–	55.7
SMILES	MT stabilizer	HSV augment	bCat nuc transl	Dynein transport	Lmaj promast
CCOc1ccc(-c2cc(N)n(S(=O)(=O)c3ccc(OC)cc3)n2)cc1	–	–	·	–	–
Cc1ccc(C)c(Nc2nc(N)c3ccccc3n2)c1	–	–	–	–	98
Cc1ccc(/C=N\NC(=O)C2COc3cc4ccccc4cc3O2)o1 (centres undefined)	–	–	–	–	–
CC(C)(C)c1ccc(C(=O)Nc2ccccc2Cl)cc1	–	–	–	–	–
CC(C)CCN1CCN(Cc2nc(-c3ccccc3)cs2)CC1CCO (centres undefined)	–	–	–	–	84.9
CCOC(=O)C1=C(C)NC(=S)N(C(C)=O)C1c1ccc(OC)c(OC)c1 (centres undefined)	·	–	–	–	·
COC(=O)CSc1nnc(-c2ccoc2C)n1-c1ccc(C)cc1	–	–	–	–	–
O=C(NCCCn1ccnc1)c1cc(-c2ccc(Br)cc2)on1	–	–	–	–	96.2
CCOC(=O)c1oc2ccc(S(=O)(=O)n3nc(-c4ccccc4)cc3N)cc2c1C	–	–	–	–	97
O=C(CSc1nnc(COc2ccc(Cl)cc2)o1)N1c2ccccc2CCc2ccccc21	–	–	–	–	67
OC(CNCc1cccc(Cl)c1)c1ccccc1 (centres undefined)	–	–	–	–	–
COc1ccc(-c2nc(CS(=O)CC(=O)NCc3ccco3)c(C)o2)cc1 (centres undefined)	–	–	–	–	–
